# Experimental data from ChEMBL document CHEMBL2086375 (Bioorg Med Chem, 2012).
# Key:
# [1] = tested on: Liver microsomes; test: Prodrug activation in human liver microsomes at 1 uM incubated for 10 mins prior to NADPH addition measured after 30 mins by LC/MS/MS analysis; set-up: species or system Microsome; settings: 0.5 h
# How it was run: (§1)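 Liver microsomes were pre-warmed with compound at 37 °C for 10 min, and the reaction was started with NADPH at 1 mM final. A parallel incubation without NADPH served as control. After 30 min at 37 °C, samples were quenched with acetonitrile containing 0.1% formic acid and internal standard, then centrifuged. Supernatant was diluted fivefold and read by LC/MS/MS (SRM, positive ESI). Results are percent of control remaining.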
# [2] = tested on: Liver; test: Prodrug activation in mouse liver microsomes at 1 uM incubated for 10 mins prior to NADPH addition measured after 30 mins by LC/MS/MS analysis; set-up: species or system Microsome; settings: 0.5 h; how it was run: as §1
# [3] = Prodrug activation in simulated intestinal fluid at 0.01 mg/mL after 60 mins by LC/MS analysis; settings: simulated gi fluid, 1 h
# How it was run: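 Compound at 0.01 mg/mL in simulated intestinal fluid, mixed and held at 37 °C for 60 min. Samples were injected consecutively onto a C18 reverse-phase HPLC column for analysis. Results are percent disappearance of prodrug.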
# [4] = Half life in simulated gastric fluid at 1 mg/mL; assay type: physicochemical
# [5] = tested on: Liver microsomes; test: Metabolic stability in human liver microsomes assessed as low CYP1A2 activity-mediated metabolism measured as compound remaining at 1 uM after 30 mins by LC/MS/MS analysis relative to control; settings: 0.5 h
# [6] = Half life in simulated intestinal fluid at 1 mg/mL; assay type: physicochemical; settings: simulated gi fluid
# [7] = tested on: Liver microsomes; test: Half life in human liver microsomes at 1 uM; assay type: ADME, Microsome
# [8] = tested on: Liver microsomes; test: Metabolic stability in human liver microsomes assessed as high CYP1A2 activity-mediated metabolism measured as compound remaining at 1 uM incubated for 10 mins prior to NADPH addition measured after 30 mins by LC/MS/MS analysis relative to control; settings: 0.5 h
# [9] = tested on: Liver microsomes; test: Metabolic stability in human liver microsomes assessed as low CYP1A2 activity-mediated metabolism measured as compound remaining at 1 uM incubated for 10 mins prior to NADPH addition measured after 30 mins by LC/MS/MS analysis relative to control; settings: 0.5 h
# [10] = Half life in human plasma at 1 uM; assay type: ADME, cell-free
# [11] = tested on: Liver microsomes; settings: human, 0.5 h, 1 µM
# [12] = tested on: Liver microsomes; test: Drug metabolism in human liver microsomes assessed as high CYP1A2 activity-mediated N-hydroxyriluzole formation at 1 uM incubated for 10 mins prior to NADPH addition measured after 30 mins by LC/MS/MS analysis; assay type: ADME, Microsome; settings: 0.5 h
Drug metabolism [1],Drug metabolism [2],Drug metabolism [3],Structure (SMILES),other results
0%,1%,50%,C[C@H](N)C(=O)Nc1nc2ccc(OC(F)(F)F)cc2s1,
4%,10%,50%,C[C@@H](N)C(=O)Nc1nc2ccc(OC(F)(F)F)cc2s1,
6%,40%,40%,CC(C)[C@H](N)C(=O)Nc1nc2ccc(OC(F)(F)F)cc2s1,
0%,2%,,N[C@@H](Cc1ccccc1)C(=O)Nc1nc2ccc(OC(F)(F)F)cc2s1,
18%,12%,0%,N[C@H](Cc1ccccc1)C(=O)Nc1nc2ccc(OC(F)(F)F)cc2s1,
15%,0%,0%,N[C@@H](COCc1ccccc1)C(=O)Nc1nc2ccc(OC(F)(F)F)cc2s1,half-life at 1 mg/mL [4]: > 1 h; Stability [5]: 76%; t1/2 [6]: 1.63 h; t1/2 [7]: > 1 h; Stability [8]: 70%; Stability [9]: 78%; half-life at 1 µM [10]: 5 h; Stability [11]: 77%
0%,24%,,N[C@H](COCc1ccccc1)C(=O)Nc1nc2ccc(OC(F)(F)F)cc2s1,
0%,10%,0%,COC(=O)Nc1nc2ccc(OC(F)(F)F)cc2s1,
7%,8%,0%,CCOC(=O)Nc1nc2ccc(OC(F)(F)F)cc2s1,
34%,15%,0%,CCCOC(=O)Nc1nc2ccc(OC(F)(F)F)cc2s1,
13%,53%,0%,CCCCOC(=O)Nc1nc2ccc(OC(F)(F)F)cc2s1,
14%,23%,0%,CCC(C)OC(=O)Nc1nc2ccc(OC(F)(F)F)cc2s1 (centres undefined),
10%,13%,0%,CN(C)CCOC(=O)Nc1nc2ccc(OC(F)(F)F)cc2s1,
0%,71%,0%,CN(C)CCCOC(=O)Nc1nc2ccc(OC(F)(F)F)cc2s1,
0%,70%,0%,O=C(O)CCC(=O)Nc1nc2ccc(OC(F)(F)F)cc2s1,
34%,77%,0%,COC(=O)CCC(=O)Nc1nc2ccc(OC(F)(F)F)cc2s1,
21%,0%,0%,CC(C)(C)OC(=O)CCC(=O)Nc1nc2ccc(OC(F)(F)F)cc2s1,
4%,0%,10%,O=C(CCC(=O)Nc1nc2ccc(OC(F)(F)F)cc2s1)NCc1cccnc1,
,,60%,O=C(CCC(=O)Nc1nc2ccc(OC(F)(F)F)cc2s1)NCCN1CCOCC1,
19%,66%,0%,NCCCC(=O)Nc1nc2ccc(OC(F)(F)F)cc2s1,
,,50%,NCC1(CC(=O)Nc2nc3ccc(OC(F)(F)F)cc3s2)CCCCC1,
22%,59%,0%,O=C(Cc1ccccc1[N+](=O)[O-])Nc1nc2ccc(OC(F)(F)F)cc2s1,
,,,Nc1nc2ccc(OC(F)(F)F)cc2s1 [RILUZOLE],Drug metabolism [12]: Active
